Data as given in ChEMBL document CHEMBL1811768, “Synthesis of N-substituted 3,5-bis(arylidene)-4-piperidones with high antitumor and antioxidant activity” (J Med Chem, 2011).
Activity calls are given as the source filed them. The calls are words filed in the database; no cut-off is given here.

Experiments:
A2780 [1] = test: Cytotoxicity against human A2780 cells assessed as cell viability at 10 uM after 24 hrs by MTT assay relative to control; type: functional; conditions: A2780, 24 h, read-out: Activity
In short: (§1)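 MTT viability assay in human A2780 and MCF-7 cancer cells. Cells were exposed to compound at 10 μM for 24 h. Results are given as percent cell viability relative to the respective untreated control.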

[2] = Cytotoxicity against rat H9c2 cells assessed as cell viability at 10 uM after 24 hrs by MTT assay relative to control; type: cell-based; conditions: read-out: Activity
MCF7 [3] = test: Cytotoxicity against human MCF7 cells assessed as cell viability at 10 uM after 24 hrs by MTT assay relative to control; type: functional; conditions: MCF7, 24 h, read-out: Activity; in short: as §1
[4] = biological target: Signal transducer and activator of transcription 3 (Homo sapiens) (UniProt P40763); test: Inhibition of STAT3 phosphorylation at Tyr705/Ser727 in human MCF7 cells by Western blot analysis; type: cell-based
Sequence of Signal transducer and activator of transcription 3 (Homo sapiens) (P40763 whole entry): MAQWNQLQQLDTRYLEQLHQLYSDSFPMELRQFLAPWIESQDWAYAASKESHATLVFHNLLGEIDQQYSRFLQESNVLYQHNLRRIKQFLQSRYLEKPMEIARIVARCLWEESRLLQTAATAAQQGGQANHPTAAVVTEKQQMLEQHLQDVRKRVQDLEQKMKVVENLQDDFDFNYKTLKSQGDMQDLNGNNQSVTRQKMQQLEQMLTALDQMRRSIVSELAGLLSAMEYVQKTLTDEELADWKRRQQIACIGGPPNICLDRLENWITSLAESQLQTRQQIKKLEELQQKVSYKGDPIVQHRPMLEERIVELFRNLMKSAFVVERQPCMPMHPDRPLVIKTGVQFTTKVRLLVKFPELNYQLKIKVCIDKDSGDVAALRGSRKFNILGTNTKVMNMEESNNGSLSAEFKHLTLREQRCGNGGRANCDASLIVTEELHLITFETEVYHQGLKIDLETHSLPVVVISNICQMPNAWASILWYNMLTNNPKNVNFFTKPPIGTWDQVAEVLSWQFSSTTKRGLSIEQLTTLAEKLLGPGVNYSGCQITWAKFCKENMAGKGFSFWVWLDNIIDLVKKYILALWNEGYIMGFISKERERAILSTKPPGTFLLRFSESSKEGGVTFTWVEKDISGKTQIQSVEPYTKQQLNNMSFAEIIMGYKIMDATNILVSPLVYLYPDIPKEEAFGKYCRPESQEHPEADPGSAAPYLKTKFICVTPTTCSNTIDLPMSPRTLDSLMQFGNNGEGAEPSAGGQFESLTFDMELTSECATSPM

Kidney = test: Biodistribution in ip dosed rat kidney after 3 hrs; type: ADME, organism-based; conditions: in vivo
Liver = test: Biodistribution in ip dosed rat liver after 3 hrs; type: ADME, organism-based; conditions: in vivo
[5] = Inhibition of JAK/STAT3 pathway in human A2780 cells assessed as reduction in Bcl-xL level; type: cell-based
OV4 = test: Cytotoxicity against human OV4 cells by MTT assay; type: functional, cell-based
[6] = biological target: Signal transducer and activator of transcription 3 (Homo sapiens) (UniProt P40763); test: Inhibition of STAT3 phosphorylation at Tyr705 in human A2780 cells; type: cell-based
A2780 [7] = test: Antitumor activity against human A2780 cells in xenograft model assessed as increase of PARP level in tumor; type: functional, cell-based
Rattus norvegicus = test: Biodistribution in ip dosed rat stomach after 3 hrs; type: ADME, organism-based; conditions: in vivo
A2780 [8] = test: Antitumor activity against human A2780 cells in xenograft model assessed as tumor growth inhibition; type: functional, cell-based
[9] = biological target: Tyrosine-protein kinase JAK1 (Homo sapiens) (UniProt P23458); test: Inhibition of JAK1 phosphorylation in human A2780 cells; type: cell-based
Sequence of Tyrosine-protein kinase JAK1 (Homo sapiens) (P23458 whole entry): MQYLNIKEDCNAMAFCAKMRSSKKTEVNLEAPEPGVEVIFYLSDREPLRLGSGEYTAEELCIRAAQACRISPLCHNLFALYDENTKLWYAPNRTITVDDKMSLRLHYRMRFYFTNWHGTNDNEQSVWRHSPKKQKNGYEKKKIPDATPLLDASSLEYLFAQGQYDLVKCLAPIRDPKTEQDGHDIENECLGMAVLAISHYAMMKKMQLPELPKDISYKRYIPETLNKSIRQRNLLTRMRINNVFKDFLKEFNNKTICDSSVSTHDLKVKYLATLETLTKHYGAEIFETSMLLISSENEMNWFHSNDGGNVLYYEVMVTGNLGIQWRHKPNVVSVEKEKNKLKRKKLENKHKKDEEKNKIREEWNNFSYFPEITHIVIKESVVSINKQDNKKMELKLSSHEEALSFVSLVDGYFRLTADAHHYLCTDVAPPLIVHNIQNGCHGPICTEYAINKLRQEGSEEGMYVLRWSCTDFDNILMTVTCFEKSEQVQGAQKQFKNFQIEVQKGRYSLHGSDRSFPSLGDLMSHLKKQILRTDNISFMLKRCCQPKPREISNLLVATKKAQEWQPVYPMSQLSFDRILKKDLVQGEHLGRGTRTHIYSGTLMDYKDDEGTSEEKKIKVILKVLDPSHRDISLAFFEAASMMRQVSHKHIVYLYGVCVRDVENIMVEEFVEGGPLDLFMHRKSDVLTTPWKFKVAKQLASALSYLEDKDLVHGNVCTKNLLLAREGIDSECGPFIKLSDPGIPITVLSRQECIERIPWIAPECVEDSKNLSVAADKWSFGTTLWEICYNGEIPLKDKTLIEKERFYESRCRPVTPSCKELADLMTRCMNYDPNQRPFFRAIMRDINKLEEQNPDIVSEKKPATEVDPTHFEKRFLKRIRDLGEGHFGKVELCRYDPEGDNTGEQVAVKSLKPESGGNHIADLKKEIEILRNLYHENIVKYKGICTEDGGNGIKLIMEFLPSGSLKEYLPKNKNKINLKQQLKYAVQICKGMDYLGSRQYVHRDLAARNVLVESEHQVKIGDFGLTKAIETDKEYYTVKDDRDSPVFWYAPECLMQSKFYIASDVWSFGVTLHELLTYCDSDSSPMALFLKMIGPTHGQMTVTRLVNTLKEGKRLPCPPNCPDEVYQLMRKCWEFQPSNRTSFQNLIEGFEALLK

A2780 [10] = test: Induction of cell cycle arrest at G2/M phase in human A2780 cells assessed as modulation of cyclin expression; type: functional, cell-based
A2780 [11] = test: Induction of apoptosis in human A2780 cells assessed as caspase 3 activation; type: functional, cell-based
A2780 [12] = test: Induction of apoptosis in human A2780 cells assessed as cleavage of PARP by Western blot analysis; type: functional, cell-based
A2780 [13] = test: Antitumor activity against human A2780 cells in xenograft model assessed as reduction of STAT3 phosphorylation at Tyr705/Ser727 level in tumor; type: functional, cell-based
A2780 [14] = test: Induction of cell cycle arrest at G2/M phase in human A2780 cells assessed as modulation of p21 expression; type: functional, cell-based
A2780 [15] = test: Antitumor activity against human A2780 cells in xenograft model assessed as reduction of JAK phosphorylation level in tumor; type: functional, cell-based
MCF7 [16] = test: Induction of apoptosis in human MCF7 cells assessed as cleavage of PARP by Western blot analysis; type: functional, cell-based
[17] = Inhibition of JAK/STAT3 pathway in human A2780 cells assessed as reduction in Bcl-2 level; type: cell-based
Homo sapiens = species: Homo sapiens; test: Cytotoxicity against human A2780DDP cells by MTT assay; type: functional, cell-based
A2780 [18] = test: Induction of cell cycle arrest at G2/M phase in human A2780 cells assessed as modulation of CDK2 expression; type: functional, cell-based
[19] = biological target: Signal transducer and activator of transcription 3 (Homo sapiens) (UniProt P40763); test: Inhibition of STAT3 phosphorylation at Tyr705/Ser727 in human A2780 cells by Western blot analysis; type: cell-based
A2780 [20] = test: Antitumor activity against human A2780 cells in xenograft model assessed as increase of caspase 3 level in tumor; type: functional, cell-based
A2780 [21] = test: Induction of apoptosis in human A2780 cells assessed as caspase 3 activation by Western blot analysis; type: functional, cell-based
Blood = test: Biodistribution in ip dosed rat blood after 3 hrs; type: ADME, organism-based; conditions: in vivo
PA-1 = test: Cytotoxicity against human PA1 cells by MTT assay; type: functional, cell-based
MCF7 [22] = test: Induction of apoptosis in human MCF7 cells assessed as caspase 3 activation by Western blot analysis; type: functional, cell-based
A2780 [23] = test: Induction of cell cycle arrest at G2/M phase in human A2780 cells assessed as modulation of p27 expression; type: functional, cell-based
[24] = Inhibition of JAK/STAT3 pathway in human A2780 cells assessed as reduction in VEGF level; type: cell-based
OVCA3 = test: Cytotoxicity against human OVCA3 cells by MTT assay; type: functional, cell-based
A2780 [25] = test: Induction of apoptosis in human A2780 cells assessed as caspase 8 activation; type: functional, cell-based
A2780 [26] = test: Induction of cell cycle arrest at G2/M phase in human A2780 cells assessed as modulation of p53 expression; type: functional, cell-based
[27] = Inhibition of JAK/STAT3 pathway in human A2780 cells assessed as reduction in survivin level; type: cell-based
A2780 [28] = test: Induction of Fas/CD95 expression in human A2780 cells; type: functional, cell-based
SK-OV-3 = test: Cytotoxicity against human SKOV3 cells by MTT assay; type: functional, cell-based

`COc1ccc(/C=C2\CNC/C(=C\c3ccc(OC)c(OC)c3OC)C2=O)c(OC)c1OC` gave a viability at 10 µM (A2780 [1]) of 11%, a viability at 24 h, 10 µM [2] of 32.3% and a viability at 10 µM (MCF7 [3]) of 56.6%.
Work on `CC1(C)C=C(CN2C/C(=C\c3ccc(C(F)(F)F)cc3)C(=O)/C(=C/c3ccc(C(F)(F)F)cc3)C2)C(C)(C)N1[O]` yielded a viability at 10 µM (A2780 [1]) of 5.85%, a viability at 24 h, 10 µM [2] of 17.1% and a viability at 10 µM (MCF7 [3]) of 14.2%.
With `CC1(C)C=C(C(=O)N2C/C(=C\c3ccc(F)cc3)C(=O)/C(=C/c3ccc(F)cc3)C2)C(C)(C)N1[O]` the viability at 10 µM (A2780 [1]) was 4.54%, the viability at 24 h, 10 µM [2] was 33.3% and the viability at 10 µM (MCF7 [3]) was 12.4%.
In the case of `COc1ccc(/C=C2\CN(CC3=CC(C)(C)N([O])C3(C)C)C/C(=C\c3ccc(OC)c(OC)c3OC)C2=O)c(OC)c1OC`, the viability at 10 µM (A2780 [1]) is reported as 26.1%, the viability at 24 h, 10 µM [2] is reported as 53.1% and the viability at 10 µM (MCF7 [3]) is reported as 28%.
For `CC1(C)CCC(C)(C#CCN2C/C(=C\c3ccc(F)cc3)C(=O)/C(=C/c3ccc(F)cc3)C2)N1[O]` (stereo not given), the viability at 10 µM (A2780 [1]) was 5.89%, the viability at 24 h, 10 µM [2] was 50.7% and the viability at 10 µM (MCF7 [3]) was 38.3%.
Work on `O=C1/C(=C/c2ccc(C(F)(F)F)cc2)CNC/C1=C\c1ccc(C(F)(F)F)cc1` yielded a viability at 10 µM (A2780 [1]) of 13.1%, a viability at 24 h, 10 µM [2] of 51.7% and a viability at 10 µM (MCF7 [3]) of 20.2%.
With `CC1(C)C=C(CN2C/C(=C\c3ccccc3F)C(=O)/C(=C/c3ccccc3F)C2)C(C)(C)N1[O]` the viability at 10 µM (A2780 [1]) was 12.5%, the viability at 24 h, 10 µM [2] was 86.3% and the viability at 10 µM (MCF7 [3]) was 53.5%.
In the case of `CC1(C)c2ccc(CN3C/C(=C\c4ccc(F)cc4)C(=O)/C(=C/c4ccc(F)cc4)C3)cc2C(C)(C)N1[O]`, the viability at 10 µM (A2780 [1]) is reported as 9.5%, the viability at 24 h, 10 µM [2] is reported as 26.4% and the viability at 10 µM (MCF7 [3]) is reported as 46.2%.
In the case of `O=C1/C(=C/c2ccc(F)cc2)CNC/C1=C\c1ccc(F)cc1`, the viability at 10 µM (A2780 [1]) is reported as 12.4%, the viability at 24 h, 10 µM [2] is reported as 61.4% and the viability at 10 µM (MCF7 [3]) is reported as 17.1%.
`O=C1/C(=C/c2ccccc2F)CNC/C1=C\c1ccccc1F` gave a viability at 10 µM (A2780 [1]) of 12.8%, a viability at 24 h, 10 µM [2] of 32.9% and a viability at 10 µM (MCF7 [3]) of 34.5%.
`CC1=C(CN2C/C(=C\c3ccc(F)cc3)C(=O)/C(=C/c3ccc(F)cc3)C2)C(C)(C)N([O])C1(C)C` gave a viability at 10 µM (A2780 [1]) of 6.75%, a viability at 24 h, 10 µM [2] of 56.8% and a viability at 10 µM (MCF7 [3]) of 42%.
For `CC1(C)C=C(CN2C/C(=C\c3ccc(F)cc3)C(=O)/C(=C/c3ccc(F)cc3)C2)C(C)(C)N1[O]`, the inhibition [4] was “Active”, the viability at 10 µM (A2780 [1]) was 20.5% and the Drug uptake (Kidney) was “Active”. For the same compound, the Drug uptake (Liver) was “Active”, the inhibition [5] was “Active” and the Activity (OV4) was “Active”. The inhibition [6] was “Active”, the Activity (A2780 [7]) was “Active” and the Drug uptake (Rattus norvegicus) was “Active”. The “growth inhibition (GI)” value (A2780 [8]) was “Dose-dependent effect”, the inhibition [9] was “Active” and the Activity (A2780 [10]) was “Active”. The Activity (A2780 [11]) was “Active”, the viability at 24 h, 10 µM [2] was 88.5% and the Activity (A2780 [12]) was “Active”. The Activity (A2780 [13]) was “Active”, the Activity (A2780 [14]) was “Active” and the Activity (A2780 [15]) was “Active”. The Activity (MCF7 [16]) was “Active”, the inhibition [17] was “Active” and the Activity (Homo sapiens) was “Active”. The Activity (A2780 [18]) was “Active”, the inhibition [19] was “Active” and the Activity (A2780 [20]) was “Active”. The Activity (A2780 [21]) was “Active”, the Drug uptake (Blood) was “Active” and the Activity (PA-1) was “Active”. For the same compound, the Activity (MCF7 [22]) was “Active”, the Activity (A2780 [23]) was “Active” and the inhibition [24] was “Active”. For the same compound, the viability at 10 µM (MCF7 [3]) was 16.6%, the Activity (OVCA3) was “Active” and the Activity (A2780 [25]) was “Active”. For the same compound, the Activity (A2780 [26]) was “Active”, the inhibition [27] was “Active” and the Activity (A2780 [28]) was “Active”. The Activity (SK-OV-3) was “Active”.
In the case of `CC1(C)C=C(CN2C/C(=C\c3ccc(F)cc3)C(=O)/C(=C/c3ccc(F)cc3)C2)CC(C)(C)N1[O]`, the viability at 10 µM (A2780 [1]) is reported as 6.86%, the viability at 24 h, 10 µM [2] is reported as 51.4% and the viability at 10 µM (MCF7 [3]) is reported as 20.1%.
`CC1(C)CCC(C)(/C=C/CN2C/C(=C\c3ccc(F)cc3)C(=O)/C(=C/c3ccc(F)cc3)C2)N1[O]` (stereo not given) showed a viability at 10 µM (A2780 [1]) of 5.81%, a viability at 24 h, 10 µM [2] of 51.9% and a viability at 10 µM (MCF7 [3]) of 43.1%.
For `CC1(C)C=C(NC(=O)N2C/C(=C\c3ccc(F)cc3)C(=O)/C(=C/c3ccc(F)cc3)C2)C(C)(C)N1[O]`, the viability at 10 µM (A2780 [1]) was 5.9%, the viability at 24 h, 10 µM [2] was 36.7% and the viability at 10 µM (MCF7 [3]) was 12.6%.
For `CC1(C)c2cnc(CN3C/C(=C\c4ccc(F)cc4)C(=O)/C(=C/c4ccc(F)cc4)C3)cc2C(C)(C)N1[O]`, the viability at 10 µM (A2780 [1]) was 5.26%, the viability at 24 h, 10 µM [2] was 46.6% and the viability at 10 µM (MCF7 [3]) was 42.7%.
`CC1(C)C=C(CN2C/C(=C\c3ccc(F)cc3)C(=O)/C(=C/c3ccc(F)cc3)C2)C(C)(C)N1` showed a viability at 10 µM (A2780 [1]) of 4.79%, a viability at 24 h, 10 µM [2] of 78.8% and a viability at 10 µM (MCF7 [3]) of 28.3%.
